Screens deposited in PubChem by Sanford-Burnham Center for Chemical Genomics.
Shown are actives, neighbours in structure and some others; about 3.1% of the full set was active somewhere.
SENP8 block-1 = SENP8 (human) protease inhibition; recombinant SENP8, Nedd8 substrate fluorescence; 0.64% of 360,000 active; inhibition, % at 20 µM; in the data active = inhibition mostly above about 40%, no sharp cut-off; inactive = mostly below about 27%
Target sequence (Q96LD8 whole entry, looked up): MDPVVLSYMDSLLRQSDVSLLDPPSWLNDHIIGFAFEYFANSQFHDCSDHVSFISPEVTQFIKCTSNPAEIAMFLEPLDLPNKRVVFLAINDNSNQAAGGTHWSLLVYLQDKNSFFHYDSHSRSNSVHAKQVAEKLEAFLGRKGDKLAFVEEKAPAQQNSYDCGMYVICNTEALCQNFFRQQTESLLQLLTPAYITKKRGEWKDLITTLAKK
Apaf1 inhib = blocks human Apaf-1 apoptosome activity; O14727; 0.71% of 330,000 active; inhibition, % at 20 µM; reconstituted apoptosome caspase-3 activity, DEVD-Rh110 fluorescence; AID 489030; active = inhibition of at least 40% at 20 µM;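 also: plate controls were DMSO wells for no effect and DEVD-CHO caspase inhibitor wells for full effect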
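Medium: Hepes buffer, pH 7.5 / System: biochemical Apaf-1 apoptosome reconstitution / Measured by: Rh110 fluorescence, excitation 480 nm, emission 540 nm / Times: compound with Apaf-1, dATP, procaspase-3 30 min, then 50 min reaction, room temperature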
SENP6 block = blocks the human protease SENP6; Q9GZR1; Recombinant SENP6 catalytic domain, aminoluciferin luminescence; inhibition, % at 10 µM; 1.8% of 330,000 active; AID 2599;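 active = inhibition above about 50% at the single tested dose, limit read from the data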;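 also: plate controls were DMSO wells with enzyme for no effect and DMSO wells lacking enzyme for full effect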
SENP8 block-2 = inhibitors of human SENP8 protease. inhibition, % at 10 µM. purified SENP8, Z-RLRGG-aminoluciferin cleavage, luminescence. 1.2% of 330,000 active. Q96LD8; in the data active = inhibition above about 50%
UBC13 polyUb = human UBC13 polyubiquitination inhibition; P61088; UBC13 polyubiquitin chain formation, TR-FRET; inhibition, % at 20 µM; 0.47% of 330,000 active; in the data active = inhibition above about 45%, passing the limit was not always enough
Target sequence (P61088 whole entry, looked up): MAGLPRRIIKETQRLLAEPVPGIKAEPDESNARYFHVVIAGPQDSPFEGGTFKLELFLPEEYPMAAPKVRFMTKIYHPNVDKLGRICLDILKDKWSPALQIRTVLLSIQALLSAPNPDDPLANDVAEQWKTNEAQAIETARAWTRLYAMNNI
SENP7 block = SENP7 protease inhibition. Q9BQF6. recombinant SENP7, Z-RLRGG-aminoluciferin luminescence, 40 min. inhibition, % at 5 µM. 1.5% of 330,000 active. AID 434973;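 active = inhibition above about 50% at the single test dose, limit read from the data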;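 also: plate controls were DMSO with enzyme for no effect and no enzyme buffer wells for full effect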
SENP8 confirm = human SENP8 inhibition, confirmed; shares compounds with SENP7 block; Recombinant SENP8, Z-RLRGG-aminoluciferin luminescence, 60 min; inhibition, % at 12.5 µM; 40% of 6,200 active; AID 488912;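 active = mean inhibition across replicates above about 50%, limit read from the data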
SENP6 confirm = confirmation of human SENP6 protease inhibitors; shares compounds with SENP7 block; recombinant SENP6, Z-RLRGG-aminoluciferin luminescence; 58% of 6,200 active; inhibition, % at 12.5 µM; AID 488915
SENP7 conf = human SENP7 inhibition, confirmed | shares compounds with SENP7 block | recombinant SENP7, Z-RLRGG-aminoluciferin luminescence, 40 min | inhibition, % at 12.5 µM | 69% of 6,200 active | AID 488917
Casp3 SENP sel = caspase-3 inhibition (SENP selectivity assay); inhibition, % at 12.5 µM; purified caspase-3, Z-DEVD-aminoluciferin luminescence, 60 min; shares compounds with SENP7 block; 60% of 6,200 active;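 active = mean inhibition above about 50%, limit read from the data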;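 also: plate controls were enzyme with DMSO for no effect and wells without caspase-3 for full effect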
Target sequence (P42574 28-227 limits assumed): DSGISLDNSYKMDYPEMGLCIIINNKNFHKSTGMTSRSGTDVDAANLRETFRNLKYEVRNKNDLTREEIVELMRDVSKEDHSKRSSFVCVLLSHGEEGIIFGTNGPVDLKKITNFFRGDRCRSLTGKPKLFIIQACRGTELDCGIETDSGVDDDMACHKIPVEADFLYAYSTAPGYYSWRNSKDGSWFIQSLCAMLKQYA
SENP luc ctr = luminescence interference (SENP counter-screen); shares compounds with SENP7 block; Pre-incubated SENP8/Z-RLRGG-aminoluciferin, luciferase luminescence interference; inhibition, % at 12.5 µM; 39% of 6,200 active; AID 488919;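 active = mean inhibition above about 50% when retested at one dose, limit read from the data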;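 also: plate controls were DMSO wells with completed reaction for no effect and substrate without enzyme for full effect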
Numbers without * were called inactive; · = no result given.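 The calls were made as follows, unless noted: active = mean inhibition above about 50% in the one-dose retest (limit read from the data); inactive = the rest.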

SMILES	SENP8 block-1	Apaf1 inhib	SENP6 block	SENP8 block-2	UBC13 polyUb	SENP7 block	SENP8 confirm	SENP6 confirm	SENP7 conf	Casp3 SENP sel	SENP luc ctr
CCC(=O)Nc1cccc(-c2ccc(N3CCC(C)CC3)nn2)c1	-43.8	2.3	68.7*	48.8	-1.8	59.3*	20.9	56.0*	83.9*	73.0*	-11.5
COc1cccc(/C=N/Nc2c(Cl)cncc2Cl)c1O	15.2	9.1	75.6*	66.4*	4.5	61.8*	74.1*	71.0*	89.8*	65.0*	72.1*
CC(C)(C)c1ccc(C(=O)Nc2cnccn2)cc1	9.6	-9.8	52.4*	28.9	16.5	55.0*	38.3	47.4	60.3*	63.0*	30.0
CC1(C(=O)Nc2cccc(NS(C)(=O)=O)c2)Cc2c(-c3ccc(C(N)=O)cc3)ccnc2O1 (stereo not drawn)	10.1	·	·	·	·	·	·	·	·	·	·
CCc1ccc(OCC(=O)NNC(=S)NC(=O)C2CCCCC2)c(Br)c1	16.6	20.6	7.2	2.4	-20.0	-6.9	·	·	·	·	·
CCCCC1CCC(c2nc(-c3ccccn3)no2)CC1 (stereo not drawn)	17.1	30.3	71.5*	54.2*	6.1	41.4	10.6	28.1	0.7	25.1	26.4
CC(C)NC(=O)C1(C)CSCC(=O)N1Cc1cccc(F)c1 (stereo not drawn)	13.4	·	·	·	·	·	·	·	·	·	·
O=C(CCN1C(=O)S/C(=C/c2ccccc2)C1=O)Nc1ccc(C(=O)O)c(O)c1	4.9	4.3	56.9*	45.1	-21.6	10.0	59.6*	54.8*	73.7*	31.6	64.7*
CCCCCCCCN1C(=O)[C@H](CC(=O)N2CCN(C(=O)C3CC3)CC2)C[C@@]2(C(=O)OC)CC(C)(C)CC=C12	16.6	·	·	·	·	·	·	·	·	·	·
O=C(O)c1ccc(N/N=C/c2c[nH]c3ccccc23)cc1	-279.3	-2.9	96.7*	98.2*	-9.3	100.4*	98.4*	99.6*	102.4*	96.5*	96.9*
CSc1ccc(/C=N/NC(=O)c2sccc2C)cc1	-158.3	-12.1	94.3*	92.3*	0.0	100.4*	13.8	60.6*	101.3*	62.8*	-5.0
CCOC(=O)c1c(C)[nH]c(C(=O)OCC(=O)c2ccccc2)c1C	-7.3	14.4	51.0*	42.2	9.6	39.0	46.1	43.5	76.1*	34.7	17.2
Cc1nc(Cl)sc1C(=O)Nc1ccc(C(C)(C)C)cc1	13.8	10.8	-27.7	60.1*	1.3	61.8*	70.8*	64.3*	84.4*	51.1*	47.7
CC(C)c1ccc(C(C(C(=O)c2ccccc2)N2CCOCC2)N2CCOCC2)cc1 (stereo not drawn)	0.2	·	·	·	·	·	·	·	·	·	·
COc1ccccc1/C=C/C(=O)Nc1cccnc1Cl	-87.2	1.8	24.7	9.6	1.1	0.6	·	·	·	·	·
N#C/C(=C/c1ccc(N2CCOCC2)c([N+](=O)[O-])c1)C(N)=O	14.0	-16.2	-1.7	-7.3	-27.5	90.4*	21.4	7.5	5.4	4.3	2.3
Cc1ccc(-c2nnc(-c3ccccc3Br)o2)cc1	12.7	19.4	89.7*	86.1*	2.0	82.6*	7.1	87.9*	98.2*	74.2*	75.9*
O=C(COC(=O)c1ccc(Br)o1)Nc1ncc([N+](=O)[O-])s1	18.1	-8.1	73.8*	64.9*	-14.3	27.7	68.9*	65.6*	86.5*	78.4*	72.8*
Cc1ccc(NC(=S)Nc2cccc3ccccc23)cc1	-463.4	31.5	80.7*	35.8	0.3	17.3	4.8	-1.6	1.6	3.9	9.8
CCOC(=O)C1(C(F)(F)F)N=C(C(F)(F)F)Nc2ccccc21 (stereo not drawn)	5.1	-13.2	3.5	-5.1	4.7	71.5*	8.9	6.7	1.8	-3.8	-7.5
CCOC1=C2CN(S(=O)(=O)c3ccc(C)cc3)[C@H](c3ccccc3)C[C@@H]2N(S(=O)(=O)c2ccc(C)cc2)[C@H](c2cccs2)C1	16.4	·	·	·	·	·	·	·	·	·	·
Cc1cc(OCC(=O)Nc2c(C(C)C)cccc2C(C)C)no1	4.4	·	·	·	·	·	·	·	·	·	·
COC(=O)c1ccccc1NC(=O)Nc1ccc(C(=O)N2CCCC2)cc1	14.1	-2.5	13.4	10.6	3.4	9.2	·	·	·	·	·
CC1(C(=O)Nc2ccccc2)CCN1C(=O)CCc1ccc(Cl)cc1Cl (stereo not drawn)	2.1	·	·	·	·	·	·	·	·	·	·
Cc1ccc(NC(=O)c2cccc3cccnc23)cc1	16.3	21.2	53.7*	29.6	-1.6	27.9	50.2*	44.6	72.2*	31.8	30.1
SMILES	SENP8 block-1	Apaf1 inhib	SENP6 block	SENP8 block-2	UBC13 polyUb	SENP7 block	SENP8 confirm	SENP6 confirm	SENP7 conf	Casp3 SENP sel	SENP luc ctr
CN(C)c1ccc(N=Nc2ccc(S(N)(=O)=O)cc2)cc1	21.4	-35.8	3.4	-9.5	-94.7	32.1	·	·	·	·	·
Cc1cc(/C=C2\Cc3ccccc3C2=O)c(C)n1-c1ccccc1	-393.2	16.8	48.2	64.9*	-1.9	5.3	45.8	90.9*	96.7*	68.0*	13.7
CC(C)=C(C#N)c1nc2ccccc2s1	8.0	-8.7	-6.7	-4.5	5.9	9.9	·	·	·	·	·
COc1ccc(-c2cc3ccc(O)cc3oc2=O)cc1	-396.8	3.3	87.6*	83.4*	18.4	57.9*	72.9*	76.6*	93.2*	76.1*	62.0*
O=C(Nc1ccc(Cl)cc1)Nc1ccccc1C(=O)O	-391.5	0.3	95.1*	96.3*	6.2	99.5*	7.6	100.8*	103.5*	99.3*	47.8
CCOC1=CC2=C(C(=O)C(Cl)=CC2=O)[C@@H]2CN(S(=O)(=O)c3ccc(C)cc3)[C@@H](c3ccccc3)[C@H]12	-94.3	·	·	·	·	·	·	·	·	·	·
COc1cccc(NC(=O)N(C)C[C@H]2OCc3cn(nn3)CCCC(=O)N([C@@H](C)CO)C[C@@H]2C)c1	14.0	·	·	·	·	·	·	·	·	·	·
C[C@]12CC[C@@H]3c4ccc(O)cc4CC[C@H]3[C@@H]1CC[C@@H]2O	5.0	4.6	1.2	-0.8	-16.1	-6.5	·	·	·	·	·
COc1cc(C2N=C(c3ccccc3)NO2)cc(Br)c1O (stereo not drawn)	-165.4	-4.0	91.2*	77.2*	-4.9	28.0	85.0*	84.0*	91.7*	58.1*	85.2*
CCc1nc2ccc(C(=O)N(C)CCCN(C)C)cn2c1N(C)Cc1cc2ccccc2s1	15.7	·	·	·	·	·	·	·	·	·	·
O=C1C(O)=CC(=C(c2ccccc2)c2ccccc2)c2ccccc21	22.6	·	·	·	·	·	·	·	·	·	·
COC(=O)c1ccccc1NC(=O)Cn1c(=O)n(CCC(=O)NC2CCN(Cc3ccccc3)CC2)c(=O)c2ccccc21	2.5	-20.5	7.6	1.6	11.3	-0.2	·	·	·	·	·
Cc1ccc(/C=C/c2nnc(-c3cccc(C)c3)o2)cc1	-272.7	5.6	80.0*	68.2*	-6.1	13.3	3.2	-0.2	-1.5	-2.0	-2.7
